Test results from ChEMBL document CHEMBL4316599, “Synthesis, in vitro and in vivo biological evaluation of substituted 3-(5-imidazo[2,1-b]thiazolylmethylene)-2-indolinones as new potent anticancer agents” (Eur J Med Chem, 2019).

How the values were obtained:
CNS carcinoma cell = experiment: Cytotoxicity against human CNS cancer cells after 48 hrs by SRB assay; type: functional; details: for CC50: read-out: LC50 (the source's name)
Procedure, shortened: (§1)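 NCI-60 screen: single-dose pass at 10^-5 M, then a five-concentration assay from 10^-9 to 10^-4 M (highest 100 μM). Exposure was 48 h under standard NCI protocols. GI50, TGI and LC50 were derived per cell line and averaged by subpanel. Repeated tests are the mean of two experiments.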

Melanoma cell line = experiment: Cytotoxicity against human melanoma cells after 48 hrs by SRB assay; type: functional; details: for CC50: read-out: LC50 (the source's name); procedure, shortened: as §1
Leukemia cell = experiment: Cytotoxicity against human leukemia cells after 48 hrs by SRB assay; type: functional; procedure, shortened: as §1
NSCLC = experiment: Cytotoxicity against human NSCLC cells after 48 hrs by SRB assay; type: functional; procedure, shortened: as §1
[1] = Cytotoxicity against human COLON cells after 48 hrs by SRB assay; type: functional; details: for CC50: read-out: LC50 (the source's name); procedure, shortened: as §1
Ovarian carcinoma cell = experiment: Cytotoxicity against human ovarian cancer cells after 48 hrs by SRB assay; type: functional; procedure, shortened: as §1
Renal cancer cell line = experiment: Cytotoxicity against human renal cancer cells after 48 hrs by SRB assay; type: functional; procedure, shortened: as §1
Prostatic carcinoma cell = experiment: Cytotoxicity against human prostate cancer cells after 48 hrs by SRB assay; type: functional; procedure, shortened: as §1
Breast carcinoma cell = experiment: Cytotoxicity against human breast cancer cells after 48 hrs by SRB assay; type: functional; procedure, shortened: as §1
Tubulin (Bos taurus) [2] = biological target: T1, Tubulin (Bos taurus) (UniProt Q6B856+Q862L2+Q862F3); experiment: Inhibition of [3H]colchicine binding to bovine brain tubulin at 5 uM after 20 mins relative to control
Procedure, shortened: (§2)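 Reaction mixtures held 1 μM tubulin, 5 μM [³H]colchicine and test compound at 5 or 50 μM. Read-out was percent inhibition of colchicine binding.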

Tubulin (Bos taurus) [3] = biological target: T1, Tubulin (Bos taurus); experiment: Inhibition of [3H]colchicine binding to bovine brain tubulin at 50 uM after 20 mins relative to control; procedure, shortened: as §2

SMILES	GI50 (CNS carcinoma cell)	TGI (CNS carcinoma cell)	GI50 (Melanoma cell line)	TGI (Melanoma cell line)	CC50 (Melanoma cell line)	GI50 (Leukemia cell)	TGI (Leukemia cell)	GI50 (NSCLC)	TGI (NSCLC)	GI50 [1]	TGI [1]	CC50 [1]	GI50 (Ovarian carcinoma cell)	LC50 (50% lethal concentration) (Ovarian carcinoma cell)	TGI (Ovarian carcinoma cell)	GI50 (Renal cancer cell line)	TGI (Renal cancer cell line)	GI50 (Prostatic carcinoma cell)	GI50 (Breast carcinoma cell)	TGI (Breast carcinoma cell)	also measured
O=C1Nc2ccccc2C1=Cc1c(-c2ccncc2)nc2sccn12	1.6 µM	49.7 µM	3.27 µM	78.3 µM	92.2 µM	2.65 µM	92 µM	8.97 µM	82.4 µM	0.68 µM	63.4 µM	94.3 µM	2.34 µM	91.8 µM	61.3 µM	14.9 µM	73.2 µM	1.1 µM	5.42 µM	67.3 µM	CC50 (CNS carcinoma cell): 95 µM; LC50 (50% lethal concentration) (Renal cancer cell line): 92.4 µM
O=C1Nc2ccc(O)cc2/C1=C/c1c(-c2ccncc2)nc2sccn12	4.46 µM	80.4 µM	15.8 µM	89.4 µM	99.1 µM	10.1 µM	67.6 µM	21.2 µM	76.8 µM	7.5 µM	93 µM	–	33.8 µM	–	86.2 µM	43 µM	90.1 µM	15 µM	4.43 µM	84.2 µM	–
COc1nc2sc(C)cn2c1C=C1C(=O)N(C)c2ccccc21	9.82 µM	42.4 µM	8.08 µM	34.2 µM	93.4 µM	4.35 µM	74.2 µM	9.5 µM	73.2 µM	4.05 µM	36.3 µM	91.1 µM	10.5 µM	92.8 µM	67 µM	13.1 µM	70.5 µM	12.6 µM	4.82 µM	58.2 µM	CC50 (CNS carcinoma cell): 97.3 µM; LC50 (NSCLC): 95.1 µM; TGI (Prostatic carcinoma cell): 66.7 µM
COc1cc2c(c(OC)c1OC)/C(=C\c1c(OC)nc3sc(C)cn13)C(=O)N2	7.79 µM	33.6 µM	7.86 µM	65.7 µM	95.6 µM	5.73 µM	–	9.26 µM	58.8 µM	6.89 µM	69.9 µM	97.2 µM	13.8 µM	93 µM	63.2 µM	9.36 µM	45 µM	11.3 µM	5.37 µM	29.2 µM	CC50 (CNS carcinoma cell): 81.4 µM; LC50 (NSCLC): 99.4 µM; LC50 (50% lethal concentration) (Renal cancer cell line): 98.2 µM; LC50 (concentration killing 50% of cells) (Breast carcinoma cell): 99.3 µM
Cc1nc2sccn2c1-c1nc2sccn2c1C=C1C(=O)Nc2cc(Cl)ccc21	–	–	–	–	–	–	–	–	–	–	–	–	–	–	–	–	–	–	–	–	inhibition (Tubulin (Bos taurus) [2]): 15%; inhibition (Tubulin (Bos taurus) [3]): 28%
COc1ccc2c(c1)/C(=C/c1c(-c3ccncc3)nc3sccn13)C(=O)N2C	0.38 µM	63.1 µM	5.97 µM	85.3 µM	–	0.35 µM	81.8 µM	0.55 µM	82.4 µM	0.34 µM	78.8 µM	93 µM	1.14 µM	93.2 µM	62.4 µM	0.5 µM	65.5 µM	0.39 µM	0.44 µM	80.1 µM	LC50 (Leukemia cell): 96.1 µM; TGI (Prostatic carcinoma cell): 68.8 µM
